From article PMC12166256 (Clinical Pharmacology and Therapeutics, 2025)

Assay: SAD study: safety and tolerability
Format: in vivo, human
Conditions: for Abdominal pain TEAE, events / Abdominal pain TEAE, participants / Any event TEAE, events / Any event TEAE, participants / Diarrhea TEAE, events / Diarrhea TEAE, participants / Dysgeusia TEAE, events / Dysgeusia TEAE, participants / Gastrointestinal disorders TEAE, events / Gastrointestinal disorders TEAE, participants / Headache TEAE, events / Headache TEAE, participants / Hypoaesthesia oral TEAE, events / Hypoaesthesia oral TEAE, participants / Infections and infestations TEAE, events / Infections and infestations TEAE, participants / Insomnia TEAE, events / Insomnia TEAE, participants / Nasopharyngitis TEAE, events / Nasopharyngitis TEAE, participants / Nervous system disorders TEAE, events / Nervous system disorders TEAE, participants / Psychiatric disorders TEAE, events / Psychiatric disorders TEAE, participants / Rash TEAE, events / Rash TEAE, participants / Skin and subcutaneous tissue disorders TEAE, events / Skin and subcutaneous tissue disorders TEAE, participants / Tooth infection TEAE, events / Tooth infection TEAE, participants: N = 6
Method in brief: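 Healthy males aged 18–55 with BMI 18–30 kg/m² were followed through dosing and a 6–8-day follow-up. Checks: physical examination, clinical laboratory tests, vital signs and 12-lead ECG, with adverse events coded in MedDRA. Events of special interest: ALT ≥2×ULN, QTcF ≥500 ms, Grade ≥2 photosensitivity, symptomatic overdose. Treatment-emergent events were summarised descriptively by organ class, preferred term and dose level for all exposed participants.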

CN1C(=O)c2cccc(OC(F)F)c2[C@H]2C[C@@H]1c1nc3ccc(-c4cnc(C5(N)CCC5)nc4)cc3n12 [Balinatunfib]
Grade ≥ 3 TEAE, treatment-emergent SAEs, TEAEs leading to discontinuation, AESIs (SAD): No participants | Abdominal pain TEAE, events (SAD 5 mg): 0 | Abdominal pain TEAE, participants (SAD 5 mg): 0 n (%) | Any event TEAE, events (SAD 5 mg): 0 | Any event TEAE, participants (SAD 5 mg): 0 n (%) | Diarrhea TEAE, events (SAD 5 mg): 0 | Diarrhea TEAE, participants (SAD 5 mg): 0 n (%) | Dysgeusia TEAE, events (SAD 5 mg): 0 | Dysgeusia TEAE, participants (SAD 5 mg): 0 n (%) | Gastrointestinal disorders TEAE, events (SAD 5 mg): 0 | Gastrointestinal disorders TEAE, participants (SAD 5 mg): 0 n (%) | Headache TEAE, events (SAD 5 mg): 0 | Headache TEAE, participants (SAD 5 mg): 0 n (%) | Hypoaesthesia oral TEAE, events (SAD 5 mg): 0 | Hypoaesthesia oral TEAE, participants (SAD 5 mg): 0 n (%) | Infections and infestations TEAE, events (SAD 5 mg): 0 | Infections and infestations TEAE, participants (SAD 5 mg): 0 n (%) | Insomnia TEAE, events (SAD 5 mg): 0 | Insomnia TEAE, participants (SAD 5 mg): 0 n (%) | Nasopharyngitis TEAE, events (SAD 5 mg): 0 | Nasopharyngitis TEAE, participants (SAD 5 mg): 0 n (%) | Nervous system disorders TEAE, events (SAD 5 mg): 0 | Nervous system disorders TEAE, participants (SAD 5 mg): 0 n (%) | Psychiatric disorders TEAE, events (SAD 5 mg): 0 | Psychiatric disorders TEAE, participants (SAD 5 mg): 0 n (%) | Rash TEAE, events (SAD 5 mg): 0 | Rash TEAE, participants (SAD 5 mg): 0 n (%) | Skin and subcutaneous tissue disorders TEAE, events (SAD 5 mg): 0 | Skin and subcutaneous tissue disorders TEAE, participants (SAD 5 mg): 0 n (%) | Tooth infection TEAE, events (SAD 5 mg): 0 | Tooth infection TEAE, participants (SAD 5 mg): 0 n (%) | Abdominal pain TEAE, events (SAD 20 mg): 0 | Abdominal pain TEAE, participants (SAD 20 mg): 0 n (%) | Any event TEAE, events (SAD 20 mg): 0 | Any event TEAE, participants (SAD 20 mg): 0 n (%) | Diarrhea TEAE, events (SAD 20 mg): 0 | Diarrhea TEAE, participants (SAD 20 mg): 0 n (%) | Dysgeusia TEAE, events (SAD 20 mg): 0 | Dysgeusia TEAE, participants (SAD 20 mg): 0 n (%) | Gastrointestinal disorders TEAE, events (SAD 20 mg): 0 | Gastrointestinal disorders TEAE, participants (SAD 20 mg): 0 n (%) | Headache TEAE, events (SAD 20 mg): 0 | Headache TEAE, participants (SAD 20 mg): 0 n (%) | Hypoaesthesia oral TEAE, events (SAD 20 mg): 0 | Hypoaesthesia oral TEAE, participants (SAD 20 mg): 0 n (%) | Infections and infestations TEAE, events (SAD 20 mg): 0 | Infections and infestations TEAE, participants (SAD 20 mg): 0 n (%) | Insomnia TEAE, events (SAD 20 mg): 0 | Insomnia TEAE, participants (SAD 20 mg): 0 n (%) | Nasopharyngitis TEAE, events (SAD 20 mg): 0 | Nasopharyngitis TEAE, participants (SAD 20 mg): 0 n (%) | Nervous system disorders TEAE, events (SAD 20 mg): 0 | Nervous system disorders TEAE, participants (SAD 20 mg): 0 n (%) | Psychiatric disorders TEAE, events (SAD 20 mg): 0 | Psychiatric disorders TEAE, participants (SAD 20 mg): 0 n (%) | Rash TEAE, events (SAD 20 mg): 0 | Rash TEAE, participants (SAD 20 mg): 0 n (%) | Skin and subcutaneous tissue disorders TEAE, events (SAD 20 mg): 0 | Skin and subcutaneous tissue disorders TEAE, participants (SAD 20 mg): 0 n (%) | Tooth infection TEAE, events (SAD 20 mg): 0 | Tooth infection TEAE, participants (SAD 20 mg): 0 n (%) | Abdominal pain TEAE, events (SAD 60 mg): 0 | Abdominal pain TEAE, participants (SAD 60 mg): 0 n (%) | Any event TEAE, events (SAD 60 mg): 1 | Any event TEAE, participants (SAD 60 mg): 1 (16.7) n (%) | Diarrhea TEAE, events (SAD 60 mg): 0 | Diarrhea TEAE, participants (SAD 60 mg): 0 n (%) | Dysgeusia TEAE, events (SAD 60 mg): 0 | Dysgeusia TEAE, participants (SAD 60 mg): 0 n (%) | Gastrointestinal disorders TEAE, events (SAD 60 mg): 0 | Gastrointestinal disorders TEAE, participants (SAD 60 mg): 0 n (%) | Headache TEAE, events (SAD 60 mg): 0 | Headache TEAE, participants (SAD 60 mg): 0 n (%) | Hypoaesthesia oral TEAE, events (SAD 60 mg): 0 | Hypoaesthesia oral TEAE, participants (SAD 60 mg): 0 n (%) | Infections and infestations TEAE, events (SAD 60 mg): 1 | Infections and infestations TEAE, participants (SAD 60 mg): 1 (16.7) n (%) | Insomnia TEAE, events (SAD 60 mg): 0 | Insomnia TEAE, participants (SAD 60 mg): 0 n (%) | Nasopharyngitis TEAE, events (SAD 60 mg): 0 | Nasopharyngitis TEAE, participants (SAD 60 mg): 0 n (%) | Nervous system disorders TEAE, events (SAD 60 mg): 0 | Nervous system disorders TEAE, participants (SAD 60 mg): 0 n (%) | Psychiatric disorders TEAE, events (SAD 60 mg): 0 | Psychiatric disorders TEAE, participants (SAD 60 mg): 0 n (%) | Rash TEAE, events (SAD 60 mg): 0 | Rash TEAE, participants (SAD 60 mg): 0 n (%) | Skin and subcutaneous tissue disorders TEAE, events (SAD 60 mg): 0 | Skin and subcutaneous tissue disorders TEAE, participants (SAD 60 mg): 0 n (%) | Tooth infection TEAE, events (SAD 60 mg): 1 | Tooth infection TEAE, participants (SAD 60 mg): 1 (16.7) n (%) | Abdominal pain TEAE, events (SAD 180 mg): 0 | Abdominal pain TEAE, participants (SAD 180 mg): 0 n (%) | Any event TEAE, events (SAD 180 mg): 0 | Any event TEAE, participants (SAD 180 mg): 0 n (%) | Diarrhea TEAE, events (SAD 180 mg): 0 | Diarrhea TEAE, participants (SAD 180 mg): 0 n (%) | Dysgeusia TEAE, events (SAD 180 mg): 0 | Dysgeusia TEAE, participants (SAD 180 mg): 0 n (%) | Gastrointestinal disorders TEAE, events (SAD 180 mg): 0 | Gastrointestinal disorders TEAE, participants (SAD 180 mg): 0 n (%) | Headache TEAE, events (SAD 180 mg): 0 | Headache TEAE, participants (SAD 180 mg): 0 n (%) | Hypoaesthesia oral TEAE, events (SAD 180 mg): 0 | Hypoaesthesia oral TEAE, participants (SAD 180 mg): 0 n (%) | Infections and infestations TEAE, events (SAD 180 mg): 0 | Infections and infestations TEAE, participants (SAD 180 mg): 0 n (%) | Insomnia TEAE, events (SAD 180 mg): 0 | Insomnia TEAE, participants (SAD 180 mg): 0 n (%) | Nasopharyngitis TEAE, events (SAD 180 mg): 0 | Nasopharyngitis TEAE, participants (SAD 180 mg): 0 n (%) | Nervous system disorders TEAE, events (SAD 180 mg): 0 | Nervous system disorders TEAE, participants (SAD 180 mg): 0 n (%) | Psychiatric disorders TEAE, events (SAD 180 mg): 0 | Psychiatric disorders TEAE, participants (SAD 180 mg): 0 n (%) | Rash TEAE, events (SAD 180 mg): 0 | Rash TEAE, participants (SAD 180 mg): 0 n (%) | Skin and subcutaneous tissue disorders TEAE, events (SAD 180 mg): 0 | Skin and subcutaneous tissue disorders TEAE, participants (SAD 180 mg): 0 n (%) | Tooth infection TEAE, events (SAD 180 mg): 0 | Tooth infection TEAE, participants (SAD 180 mg): 0 n (%) | Abdominal pain TEAE, events (SAD 400 mg): 1 | Abdominal pain TEAE, participants (SAD 400 mg): 1 (16.7) n (%) | Any event TEAE, events (SAD 400 mg): 4 | Any event TEAE, participants (SAD 400 mg): 2 (33.3) n (%) | Diarrhea TEAE, events (SAD 400 mg): 0 | Diarrhea TEAE, participants (SAD 400 mg): 0 n (%) | Dysgeusia TEAE, events (SAD 400 mg): 2 | Dysgeusia TEAE, participants (SAD 400 mg): 2 (33.3) n (%) | Gastrointestinal disorders TEAE, events (SAD 400 mg): 1 | Gastrointestinal disorders TEAE, participants (SAD 400 mg): 1 (16.7) n (%) | Headache TEAE, events (SAD 400 mg): 1 | Headache TEAE, participants (SAD 400 mg): 1 (16.7) n (%) | Hypoaesthesia oral TEAE, events (SAD 400 mg): 0 | Hypoaesthesia oral TEAE, participants (SAD 400 mg): 0 n (%) | Infections and infestations TEAE, events (SAD 400 mg): 0 | Infections and infestations TEAE, participants (SAD 400 mg): 0 n (%) | Insomnia TEAE, events (SAD 400 mg): 0 | Insomnia TEAE, participants (SAD 400 mg): 0 n (%) | Nasopharyngitis TEAE, events (SAD 400 mg): 0 | Nasopharyngitis TEAE, participants (SAD 400 mg): 0 n (%) | Nervous system disorders TEAE, events (SAD 400 mg): 3 | Nervous system disorders TEAE, participants (SAD 400 mg): 2 (33.3) n (%) | Psychiatric disorders TEAE, events (SAD 400 mg): 0 | Psychiatric disorders TEAE, participants (SAD 400 mg): 0 n (%) | Rash TEAE, events (SAD 400 mg): 0 | Rash TEAE, participants (SAD 400 mg): 0 n (%) | Skin and subcutaneous tissue disorders TEAE, events (SAD 400 mg): 0 | Skin and subcutaneous tissue disorders TEAE, participants (SAD 400 mg): 0 n (%) | Tooth infection TEAE, events (SAD 400 mg): 0 | Tooth infection TEAE, participants (SAD 400 mg): 0 n (%) | Abdominal pain TEAE, events (SAD 600 mg): 0 | Abdominal pain TEAE, participants (SAD 600 mg): 0 n (%) | Any event TEAE, events (SAD 600 mg): 3 | Any event TEAE, participants (SAD 600 mg): 2 (33.3) n (%) | Diarrhea TEAE, events (SAD 600 mg): 0 | Diarrhea TEAE, participants (SAD 600 mg): 0 n (%) | Dysgeusia TEAE, events (SAD 600 mg): 0 | Dysgeusia TEAE, participants (SAD 600 mg): 0 n (%) | Gastrointestinal disorders TEAE, events (SAD 600 mg): 1 | Gastrointestinal disorders TEAE, participants (SAD 600 mg): 1 (16.7) n (%) | Headache TEAE, events (SAD 600 mg): 0 | Headache TEAE, participants (SAD 600 mg): 0 n (%) | Hypoaesthesia oral TEAE, events (SAD 600 mg): 1 | Hypoaesthesia oral TEAE, participants (SAD 600 mg): 1 (16.7) n (%) | Infections and infestations TEAE, events (SAD 600 mg): 1 | Infections and infestations TEAE, participants (SAD 600 mg): 1 (16.7) n (%) | Insomnia TEAE, events (SAD 600 mg): 1 | Insomnia TEAE, participants (SAD 600 mg): 1 (16.7) n (%) | Nasopharyngitis TEAE, events (SAD 600 mg): 1 | Nasopharyngitis TEAE, participants (SAD 600 mg): 1 (16.7) n (%) | Nervous system disorders TEAE, events (SAD 600 mg): 0 | Nervous system disorders TEAE, participants (SAD 600 mg): 0 n (%) | Psychiatric disorders TEAE, events (SAD 600 mg): 1 | Psychiatric disorders TEAE, participants (SAD 600 mg): 1 (16.7) n (%) | Rash TEAE, events (SAD 600 mg): 0 | Rash TEAE, participants (SAD 600 mg): 0 n (%) | Skin and subcutaneous tissue disorders TEAE, events (SAD 600 mg): 0 | Skin and subcutaneous tissue disorders TEAE, participants (SAD 600 mg): 0 n (%) | Tooth infection TEAE, events (SAD 600 mg): 0 | Tooth infection TEAE, participants (SAD 600 mg): 0 n (%) | participants with at least one TEAE (SAD, all balinatunfib groups (five of 36)): 13.9% | tolerability (all single oral doses (5–600 mg)): well tolerated
